pEC50, pIC50: −log10 of the molar value. In brackets after ≈: the same amount, converted by molar mass. Activity calls are given as the source filed them. The rule behind the calls is not given here. Where a SMILES comes first, the peptide text is derived from it. Bridges are numbered along the chain shown (N, C = ends).
Columns and labels:
Staphylococcus aureus = experiment: Antibacterial activity against Staphylococcus aureus ATCC 29213 assessed as inhibition of bacterial growth at 6 to 12 hrs by dilution method; assay type: functional; conditions: time 6-12 hrs
How it was run: (§1)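 Broth-free microdilution MIC assay. Microbes were grown overnight in 3% TSB at 37 °C, washed twice and resuspended in Tris buffer, then adjusted by A600 to 1 × 10⁶ cells/mL (about 50 000 cells/well). Cells were mixed 1:1 with 2-fold serial dilutions of peptide in Tris buffer (highest tested 32.5 μM) and held 5 h. Then 20% TSB was added and plates incubated 6–12 h at 37 °C, depending on organism. MIC was read as the lowest concentration giving 100% growth inhibition. Run in triplicate.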

Cell membrane = experiment: Induction of bacterial inner membrane permeabilization in Escherichia coli assessed as carboxyfluorescein leakage measured for 45 mins by fluorescence based microplate reader assay; assay type: subcellular
How it was run: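 Liposomes were made from E. coli polar lipid extract loaded with 100 mM carboxyfluorescein in 10 mM Tris, pH 7.4, extruded through 100 nm membranes and gel-filtered. They were added at 10 μM final lipid to 2-fold peptide dilutions in Tris at 37 °C, with no cumulative additions. Dequenching was monitored for 45 min and normalized to 0.16% Triton X-100 after baseline subtraction. Values are the mean ± SD of triplicates; EC50 came from a variable-slope sigmoidal fit against log concentration.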

Pseudomonas aeruginosa = experiment: Antibacterial activity against Pseudomonas aeruginosa ATCC 27853 assessed as inhibition of bacterial growth at 6 to 12 hrs by dilution method; assay type: functional; conditions: time 6-12 hrs; how it was run: as §1
U-937 [1] = experiment: Cytotoxicity against human U-937 cells assessed as cell survival at 20 uM incubated for 72 hrs by FMCA assay; assay type: functional, cell-based
How it was run: (§2)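 FMCA with U937 human lymphoma cells, about 20 000 cells/well, exposed to 2-fold peptide dilutions for 72 h at 37 °C in 5% CO₂. Cells were washed with PBS and given FDA in Q2 buffer (NaCl/HEPES, pH 7.4) for 40 min at 37 °C. Fluorescence was read at ex 485/em 538 nm. Viability was expressed as % of control after blank subtraction; IC50 came from a variable-slope sigmoidal fit against log concentration.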

Candida albicans = experiment: Antibacterial activity against Candida albicans ATCC 90028 assessed as inhibition of bacterial growth at 6 to 12 hrs by dilution method; assay type: functional; conditions: time 6-12 hrs; how it was run: as §1
U-937 [2] = experiment: Cytotoxicity against human U-937 cells assessed as inhibition of cell growth incubated for 72 hrs by FMCA assay; assay type: functional, cell-based; conditions: U-937, 72 h
How it was run: as §2, with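 “°C.” for “°C. Fluorescence was read at ex 485/em 538 nm.”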

SMILES	MIC (Staphylococcus aureus)	pEC50 (Cell membrane)	MIC (Pseudomonas aeruginosa)	Activity (U-937 [1])	MIC (Candida albicans)	pIC50 (U-937 [2])
CC[C@H](C)[C@@H]1NC(=O)[C@H](C(C)C)NC(=O)[C@H]([C@@H](C)O)NC(=O)[C@H]([C@@H](C)O)NC(=O)[C@H]([C@@H](C)CC)NC(=O)[C@H]2CSSC[C@@H]3NC(=O)[C@H](C(C)C)NC(=O)[C@H](CCCCN)NC(=O)[C@H](CC(=O)O)NC(=O)[C@H](CCCCN)NC(=O)[C@@H]4CSSC[C@H](NC(=O)[C@H](CO)NC(=O)[C@H](CCC(=O)O)NC(=O)CNC(=O)[C@H](CSSC[C@@H](NC(=O)CNC1=O)C(=O)N[C@@H](CO)C(=O)N4)NC(=O)[C@@H]1CCCN1C(=O)[C@H](C(C)C)NC(=O)CNC(=O)[C@H](CC(N)=O)NC(=O)[C@H]([C@@H](C)O)NC(=O)[C@H](Cc1ccc(O)cc1)NC3=O)C(=O)N[C@@H](C(C)C)C(=O)N[C@@H](Cc1ccccc1)C(=O)N[C@@H]([C@@H](C)CC)C(=O)N1CCC[C@H]1C(=O)N2	> 10 µM	6.80	> 10 µM	Active	> 10 µM	–
CC[C@H](C)[C@@H]1NC(=O)[C@H](C)NC(=O)[C@H](CO)NC(=O)[C@H](CO)NC(=O)[C@H]([C@@H](C)CC)NC(=O)[C@@H]2CSSC[C@@H]3NC(=O)[C@H](C(C)C)NC(=O)[C@H](CCCCN)NC(=O)[C@H](CO)NC(=O)[C@H](CCCCN)NC(=O)[C@@H]4CSSC[C@H](NC(=O)[C@H](CO)NC(=O)[C@H](CCC(=O)O)NC(=O)CNC(=O)[C@H](CSSC[C@H](NC(=O)CNC1=O)C(=O)N[C@@H](CO)C(=O)N4)NC(=O)[C@@H]1CCCN1C(=O)[C@H]([C@@H](C)CC)NC(=O)CNC(=O)[C@H](CC(N)=O)NC(=O)[C@H](CCCNC(=N)N)NC(=O)[C@H](Cc1ccc(O)cc1)NC3=O)C(=O)N[C@@H](C(C)C)C(=O)N[C@@H](Cc1c[nH]c3ccccc13)C(=O)N[C@@H]([C@@H](C)CC)C(=O)N1CCC[C@H]1C(=O)N2 (cyclo(AIGCSCKSKVCYRNGIPCGESCVWIPCISS); disulfide 4-18, 6-22, 11-27)	> 10 µM	–	10 µM (≈ 31.4 µg/mL)	–	> 10 µM	6.59
CC[C@H](C)[C@@H]1NC(=O)[C@H](Cc2ccccc2)NC(=O)[C@H](C(C)C)NC(=O)[C@@H]2CSSC[C@@H]3NC(=O)[C@H](CO)NC(=O)[C@H]4CSSC[C@H](NC(=O)[C@@H]5CCCN5C(=O)[C@H](C(C)C)NC(=O)CNC(=O)[C@H](CC(N)=O)NC(=O)[C@H](CC(N)=O)NC(=O)[C@H](Cc5ccc(O)cc5)NC(=O)[C@H](CSSC[C@H](NC(=O)[C@@H]5CCCN5C1=O)C(=O)N[C@@H](Cc1ccccc1)C(=O)N[C@@H]([C@@H](C)O)C(=O)N[C@@H]([C@@H](C)O)C(=O)N[C@@H](C(C)C)C(=O)N[C@@H](C(C)C)C(=O)NCC(=O)N4)NC(=O)[C@H](C(C)C)NC(=O)[C@H](CCCCN)NC(=O)[C@H](CC(=O)O)NC(=O)[C@H](CCCCN)NC3=O)C(=O)NCC(=O)N[C@@H](CCC(=O)O)C(=O)N[C@@H](CO)C(=O)N2	> 10 µM	6.80	> 10 µM	Active	> 10 µM	–
CC[C@H](C)[C@@H]1NC(=O)CNC(=O)[C@H](CC(N)=O)NC(=O)[C@H]([C@@H](C)CC)NC(=O)[C@H](Cc2ccc(O)cc2)NC(=O)[C@@H]2CSSC[C@H]3NC(=O)CNC(=O)[C@H](Cc4ccccc4)NC(=O)[C@H](Cc4ccc(O)cc4)NC(=O)[C@H](C)NC(=O)[C@@H]4CSSC[C@H](NC(=O)[C@H](CO)NC(=O)[C@H](CSSC[C@H](NC(=O)[C@H](C)NC1=O)C(=O)NCC(=O)N[C@@H](CCC(=O)O)C(=O)N[C@@H](CO)C(=O)N4)NC(=O)CNC(=O)[C@@H]1CCCN1C(=O)[C@H]([C@@H](C)CC)NC(=O)[C@H](Cc1c[nH]c4ccccc14)NC3=O)C(=O)N[C@@H](CCCCN)C(=O)N[C@@H](CC(=O)O)C(=O)N[C@@H](CCCCN)C(=O)N[C@@H](C(C)C)C(=O)N2	> 10 µM	6.85	> 10 µM	Active	> 10 µM	–

Source: ChEMBL document CHEMBL5226362, “Screening for Cyclotides in Sri Lankan Medicinal Plants: Discovery, Characterization, and Bioactivity Screening of Cyclotides from Geophila repens” (J Nat Prod, 2023)
